Screens as filed in PubChem BioAssay.
Shown are actives, neighbours in structure and some others; about 2.5% of the full set was active somewhere.
SENP8 block-1 = blocks human SENP8 cleavage of Nedd8 substrate. 360,000 tested, 0.64% active. inhibition, % at 20 µM. recombinant SENP8, Nedd8 substrate fluorescence. Q96LD8; in the data active = inhibition mostly above about 40%, no sharp cut-off; inactive = mostly below about 27%
Target sequence (Q96LD8 whole entry, looked up): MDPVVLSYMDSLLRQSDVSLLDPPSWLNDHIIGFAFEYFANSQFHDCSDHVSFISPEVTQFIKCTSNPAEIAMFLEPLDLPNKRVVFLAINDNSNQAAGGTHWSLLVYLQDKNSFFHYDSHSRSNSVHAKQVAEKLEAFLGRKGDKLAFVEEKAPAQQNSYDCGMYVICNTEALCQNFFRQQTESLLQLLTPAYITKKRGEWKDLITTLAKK
SENP6 inh = inhibitors of human SENP6 protease | 330,000 tested, 1.8% active | inhibition, % at 10 µM | AID 2599 | Recombinant SENP6 catalytic domain, aminoluciferin luminescence;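 active = inhibition above about 50% at the single tested dose, limit read from the data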;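 also: plate controls were DMSO wells with enzyme for no effect and DMSO wells lacking enzyme for full effect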
SENP1 inh = inhibitors of human SENP1 SUMO protease catalytic domain; recombinant SENP1 catalytic domain, CyPet-SUMO1-YPet FRET cleavage; inhibition, % at 10 µM; 360,000 tested, 0.21% active; AID 624204;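 active = inhibition at least 30% at 10 µM, raw YFP signal under a set limit, fluorescence ratio 0.5 to 1.5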;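 also: 0% = enzyme with DMSO and 100% = no enzyme wells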
Target sequence (Q9P0U3 419-644 limits assumed): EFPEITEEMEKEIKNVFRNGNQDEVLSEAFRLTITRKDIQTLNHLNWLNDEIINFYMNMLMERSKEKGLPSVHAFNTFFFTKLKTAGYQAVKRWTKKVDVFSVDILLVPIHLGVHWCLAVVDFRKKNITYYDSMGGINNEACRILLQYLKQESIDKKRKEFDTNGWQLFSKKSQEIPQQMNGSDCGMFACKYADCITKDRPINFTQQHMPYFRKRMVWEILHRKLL
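Material: hSENP1 catalytic domain, recombinant; medium: Tris pH 8 with BME, BSA, NP40 and catalase; compound: single concentration of 10 µM compound, 0.5% DMSO final; technique: FRET read of cyan and yellow fluorescence; timing: 50 min enzyme reaction, room temperature, light-protected; reagent: SFCypet-SUMO1-SFYpet substrate at 25 nM; control set: no-enzyme low, enzyme-DMSO high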
SENP8 block-2 = SENP8 protease inhibition | purified SENP8, Z-RLRGG-aminoluciferin cleavage, luminescence | inhibition, % at 10 µM | 330,000 tested, 1.2% active | Q96LD8; in the data active = inhibition above about 50%
SENP7 block = SENP7 protease inhibition. Q9BQF6. recombinant SENP7, Z-RLRGG-aminoluciferin luminescence, 40 min. inhibition, % at 5 µM. 330,000 tested, 1.5% active. AID 434973;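 active = inhibition above about 50% at the single test dose, limit read from the data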;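 also: plate controls were DMSO with enzyme for no effect and no enzyme buffer wells for full effect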
SENP8 conf = confirmation of human SENP8 protease inhibitors; shares compounds with SENP7 block; Recombinant SENP8, Z-RLRGG-aminoluciferin luminescence, 60 min; inhibition, % at 12.5 µM; 6,200 tested, 40% active;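 active = mean inhibition across replicates above about 50%, limit read from the data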
SENP6 conf = confirmation of human SENP6 protease inhibitors | shares compounds with SENP7 block | recombinant SENP6, Z-RLRGG-aminoluciferin luminescence | inhibition, % at 12.5 µM | 6,200 tested, 58% active | AID 488915
SENP7 conf = confirmation of human SENP7 protease inhibitors; 6,200 tested, 69% active; AID 488917; recombinant SENP7, Z-RLRGG-aminoluciferin luminescence, 40 min; shares compounds with SENP7 block; inhibition, % at 12.5 µM
Casp3 SENP sel = inhibits human caspase-3 in SENP selectivity test; shares compounds with SENP7 block; purified caspase-3, Z-DEVD-aminoluciferin luminescence, 60 min; inhibition, % at 12.5 µM; 6,200 tested, 60% active; AID 488918;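 active = mean inhibition above about 50%, limit read from the data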;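 also: plate controls were enzyme with DMSO for no effect and wells without caspase-3 for full effect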
Target sequence (P42574 28-227 limits assumed): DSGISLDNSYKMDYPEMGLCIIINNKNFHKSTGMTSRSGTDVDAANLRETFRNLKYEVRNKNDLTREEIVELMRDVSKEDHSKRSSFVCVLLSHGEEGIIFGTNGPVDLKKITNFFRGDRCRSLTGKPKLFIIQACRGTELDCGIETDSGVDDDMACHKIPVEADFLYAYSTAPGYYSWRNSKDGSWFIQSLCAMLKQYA
SENP luc ctr = counter-screen for SENP inhibitors: luminescence interference; shares compounds with SENP7 block; Pre-incubated SENP8/Z-RLRGG-aminoluciferin, luciferase luminescence interference; inhibition, % at 12.5 µM; 6,200 tested, 39% active;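 active = mean inhibition above about 50% when retested at one dose, limit read from the data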;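 also: plate controls were DMSO wells with completed reaction for no effect and substrate without enzyme for full effect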
Starred values were filed as active, the others as inactive.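 The calls were made as follows, unless noted: active = mean inhibition above about 50% in the one-dose retest (limit read from the data); inactive = the rest.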

For O=C(COC(=O)c1cccnc1)Nc1ccc2c(c1)OCO2 the results were SENP8 block-1 8.0, SENP6 inh -8.0, SENP1 inh 0.0, SENP8 block-2 -16.3 and SENP7 block -2.9.
`CC12CCCC[C@@H]1CCC1C2CCC2(C)C1CC[C@@]2(O)CNCCO` (stereo partly specified) gave SENP8 block-1 18.9, SENP6 inh -13.8, SENP1 inh -1.6, SENP8 block-2 3.9 and SENP7 block -0.4.
`O=C(CSCc1ccccc1)Nc1ccc(F)c(F)c1` gave SENP8 block-1 12.6, SENP6 inh -22.3, SENP1 inh 2.0, SENP8 block-2 -12.2 and SENP7 block -7.4.
`Cc1ccc(-c2nc(-c3ccncc3)no2)c(Cl)c1` gave SENP8 block-1 3.5, SENP6 inh 71.2*, SENP1 inh -0.8, SENP8 block-2 74.6*, SENP7 block 88.7*, SENP8 conf -7.9, SENP6 conf 9.6, SENP7 conf 42.1, Casp3 SENP sel 28.2 and SENP luc ctr 27.4.
`Cc1nnc(SCCC(=O)Nc2nc(-c3ccccc3)ns2)s1` gave SENP8 block-1 -4.3, SENP6 inh 58.3*, SENP1 inh -10.6, SENP8 block-2 16.9, SENP7 block -4.9, SENP8 conf 53.9*, SENP6 conf 50.4*, SENP7 conf 77.5*, Casp3 SENP sel 25.9 and SENP luc ctr 30.5.
For COc1ccc(C(=O)Nc2ccc(N3CCN(C(=O)c4cccs4)CC3)cc2)cc1Br the results were SENP8 block-1 15.9, SENP6 inh 12.7, SENP1 inh 1.9, SENP8 block-2 5.6 and SENP7 block -2.8.
For Cc1ccc(Cl)cc1N1CCN(S(C)(=O)=O)CC1 the results were SENP8 block-1 3.0, SENP6 inh 4.5, SENP1 inh 3.3, SENP8 block-2 -5.9, SENP7 block 66.7*, SENP8 conf 3.7, SENP6 conf 6.1, SENP7 conf 13.9, Casp3 SENP sel 9.3 and SENP luc ctr 5.0.
For CCOC(=O)C1(C)CCN1C(=O)/C=C/c1ccccc1 (stereo unspecified) the results were SENP8 block-1 11.2 and SENP1 inh -0.3.
COc1ccc2oc(C(=O)Nc3nc(C)cs3)c(C)c2c1 was read as SENP8 block-1 -347.8, SENP6 inh 46.0, SENP1 inh -27.8, SENP8 block-2 43.4, SENP7 block 60.8*, SENP8 conf 17.0, SENP6 conf 37.0, SENP7 conf 72.3*, Casp3 SENP sel 54.8* and SENP luc ctr 34.0.
`CCCCN1C(=O)C(CC(=O)NCCCN(C)C)CC(C(=O)N2CCOCC2)=C1C` (stereo unspecified) gave SENP8 block-1 12.9 and SENP1 inh 0.8.
O=C(Nc1ccc(C(=O)N2CCOCC2)cc1)c1cccc(Br)c1 was read as SENP8 block-1 3.1, SENP6 inh 8.3, SENP1 inh -0.4, SENP8 block-2 -11.4 and SENP7 block 23.9.
`CC(C)(C)c1ccc(/C=C/C(=O)Nc2cccnc2)cc1` gave SENP8 block-1 18.0, SENP6 inh 85.0*, SENP1 inh -0.9, SENP8 block-2 75.8*, SENP7 block 82.7*, SENP8 conf 10.4, SENP6 conf 80.4*, SENP7 conf 95.3*, Casp3 SENP sel 58.6* and SENP luc ctr 54.6*.
CC(=O)c1sc(N/N=C/c2cccc(O)c2)nc1C was read as SENP8 block-1 -402.2, SENP6 inh 11.4, SENP1 inh -42.8, SENP8 block-2 4.5 and SENP7 block 1.4.
For O=C1OC(c2ccc(F)cc2)CC1CN1CCOCC1 (stereo unspecified) the results were SENP8 block-1 2.5 and SENP1 inh -1.1.
`O=C(NNC(=S)Nc1ccccc1)Nc1ccccc1` gave SENP8 block-1 3.1, SENP6 inh 6.1, SENP1 inh 4.1, SENP8 block-2 -8.0 and SENP7 block -4.2.
`Cc1cc(NS(=O)(=O)c2ccc(NC(=O)Nc3ccc4c(c3)OCO4)cc2)no1` gave SENP8 block-1 12.8, SENP6 inh 66.9*, SENP1 inh 2.8, SENP8 block-2 34.0, SENP7 block 47.0, SENP8 conf 55.4*, SENP6 conf 51.2*, SENP7 conf 81.7*, Casp3 SENP sel 75.8* and SENP luc ctr 37.6.
O=C(O)c1ccc(COc2ccc(Cl)cc2)o1 was read as SENP8 block-1 15.7, SENP6 inh 79.2*, SENP1 inh -0.7, SENP8 block-2 80.2*, SENP7 block 81.5*, SENP8 conf 91.0*, SENP6 conf 90.2*, SENP7 conf 97.4*, Casp3 SENP sel 31.7 and SENP luc ctr 89.4*.
Screening O=c1[nH]c2ccccc2[n+]([O-])c1-c1ccccc1 returned SENP8 block-1 -134.3, SENP6 inh -6.5, SENP1 inh -36.7, SENP8 block-2 -11.5 and SENP7 block -2.9.
For N#Cc1cc([N+](=O)[O-])cnc1N(CCO)CCO the results were SENP8 block-1 -9.7, SENP6 inh 9.1, SENP1 inh -5.5, SENP8 block-2 -0.1 and SENP7 block 6.1.
For COc1ccc(/C=C2/SC(=S)N(CCCC(=O)N3CCN(C)CC3)C2=O)cc1 the results were SENP8 block-1 16.3, SENP6 inh 65.1*, SENP1 inh -32.1, SENP8 block-2 54.3*, SENP7 block 69.1*, SENP8 conf 58.4*, SENP6 conf 60.0*, SENP7 conf 86.4*, Casp3 SENP sel 66.6* and SENP luc ctr 69.4*.
`COCC(C)NC(=O)c1nn(Cc2ccccc2)c(=O)c2ccccc12` (stereo unspecified) gave SENP8 block-1 7.8, SENP6 inh 61.2*, SENP1 inh -0.6, SENP8 block-2 -0.1, SENP7 block 5.3, SENP8 conf -6.1, SENP6 conf -5.8, SENP7 conf 2.2, Casp3 SENP sel 10.7 and SENP luc ctr 6.0.
COc1ccc2nc(NC(=O)c3ccccc3F)sc2c1 was read as SENP8 block-1 -95.5, SENP6 inh 86.8*, SENP1 inh -0.1, SENP8 block-2 83.4*, SENP7 block 92.8*, SENP8 conf 74.6*, SENP6 conf 84.6*, SENP7 conf 98.5*, Casp3 SENP sel 87.3* and SENP luc ctr 29.1.
